Target: T1, human ERO1α (Homo sapiens, UniProt Q96HE7, C104A/C131A/C166A)
T1 sequence (Q96HE7 22-468 C104A/C131A/C166A): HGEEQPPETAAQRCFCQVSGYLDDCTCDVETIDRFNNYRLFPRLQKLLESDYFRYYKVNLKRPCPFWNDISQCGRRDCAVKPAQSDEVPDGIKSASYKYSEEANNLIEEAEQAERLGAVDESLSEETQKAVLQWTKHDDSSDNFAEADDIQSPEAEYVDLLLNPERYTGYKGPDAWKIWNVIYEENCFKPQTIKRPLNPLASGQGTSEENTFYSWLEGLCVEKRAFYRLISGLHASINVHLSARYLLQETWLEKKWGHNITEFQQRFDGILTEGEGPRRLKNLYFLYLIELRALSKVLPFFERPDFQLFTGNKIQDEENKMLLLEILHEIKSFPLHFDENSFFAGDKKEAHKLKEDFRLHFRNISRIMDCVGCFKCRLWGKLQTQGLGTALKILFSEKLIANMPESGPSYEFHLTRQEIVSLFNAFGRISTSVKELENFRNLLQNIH
Assay: Recombinant ERO1α enzyme assay
Format: biochemical
Settings: up to 200 µM; FAD covalent modifiers
In short: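 Hyperactive human ERO1α (a.a. 22-468, C104A/C131A/C166A) and human PDI (a.a. 18-479) were used, each at 0.0625 mg/mL, with rising test compound concentrations. Activity was quantified by Amplex Red. Data are mean ± S.D. of 3 independent experiments, each run in triplicate.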

`N[C@@H]1C[C@H]1c1ccccc1` (racemic) [tranylcypromine] was tested, and the “inhibition of ERO1α activity, concentration-response” value was “did not inhibit”.
